Experimental data published in PMC10756989 (Heliyon, 2023).

Legend:
[1] = Ferric; details: for FRAP IC50: ferric reducing power, 63–500 μg/mL, 700 nm; for Fe^3+ reducing power: at 500 μg/mL, Fig. 14
Summary of the method: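 Potassium ferricyanide reduction: test compound or Trolox (63–500 μg/mL) with 200 mM phosphate buffer and 1 % K3Fe(CN)6, 50 °C, 25 min. Then TCA (0.1 g/mL) is added, the mix is diluted with water, and 0.1 % FeCl3 is added before reading. Reducing capacity is estimated from a gallic acid standard curve.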

[2] = DPPH radical mopping capacity; details: DPPH 300 μM in methanol, 30 min, 516 nm
Summary of the method: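 Test compound or Trolox reference (63–500 μg/mL) mixed with DPPH in methanol and kept in the dark at ambient temperature. Absorbance is read against a control without sample or Trolox.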

[3] = Nitric oxide; details: for NO IC50: 10 mM sodium nitroprusside, pH 7.4 PBS, 25 °C, 546 nm; for NO scavenging activity: Fig. 12
Summary of the method: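 Test compound or Trolox reference at various concentrations, incubated 2 h with sodium nitroprusside in PBS. Griess reagent is added, with a further 5 min at 25 °C. Absorbance is read against a blank without test samples.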

[4] = target: T1, pancreatic α-amylase (Homo sapiens, UniProt P04746); experiment: α-amylase enzyme inhibitory activity; assay type: biochemical; details: for percentage α-amylase inhibition: at 63 μg/mL, Fig. 5
T1 sequence (P04746 16-511): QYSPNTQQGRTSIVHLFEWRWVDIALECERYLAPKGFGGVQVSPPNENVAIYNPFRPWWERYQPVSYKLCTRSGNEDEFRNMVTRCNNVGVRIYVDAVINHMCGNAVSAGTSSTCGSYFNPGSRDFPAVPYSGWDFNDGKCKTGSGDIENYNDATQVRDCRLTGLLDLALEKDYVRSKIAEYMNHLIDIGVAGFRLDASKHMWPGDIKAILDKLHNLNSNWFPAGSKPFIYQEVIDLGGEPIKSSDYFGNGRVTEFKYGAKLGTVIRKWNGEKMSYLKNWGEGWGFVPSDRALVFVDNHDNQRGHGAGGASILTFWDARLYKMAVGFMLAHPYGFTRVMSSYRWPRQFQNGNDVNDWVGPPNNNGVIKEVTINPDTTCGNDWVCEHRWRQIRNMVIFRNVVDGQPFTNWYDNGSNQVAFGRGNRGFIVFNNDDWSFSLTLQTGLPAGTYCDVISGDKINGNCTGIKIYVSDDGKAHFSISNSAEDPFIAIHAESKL

[5] = target: yeast α-glucosidase (Saccharomyces cerevisiae, UniProt P53341); experiment: α-glucosidase enzyme inhibitory activity; assay type: biochemical; details: for α-glucosidase percentage inhibition: at 250 μg/mL
Sequence of yeast α-glucosidase (P53341 whole entry): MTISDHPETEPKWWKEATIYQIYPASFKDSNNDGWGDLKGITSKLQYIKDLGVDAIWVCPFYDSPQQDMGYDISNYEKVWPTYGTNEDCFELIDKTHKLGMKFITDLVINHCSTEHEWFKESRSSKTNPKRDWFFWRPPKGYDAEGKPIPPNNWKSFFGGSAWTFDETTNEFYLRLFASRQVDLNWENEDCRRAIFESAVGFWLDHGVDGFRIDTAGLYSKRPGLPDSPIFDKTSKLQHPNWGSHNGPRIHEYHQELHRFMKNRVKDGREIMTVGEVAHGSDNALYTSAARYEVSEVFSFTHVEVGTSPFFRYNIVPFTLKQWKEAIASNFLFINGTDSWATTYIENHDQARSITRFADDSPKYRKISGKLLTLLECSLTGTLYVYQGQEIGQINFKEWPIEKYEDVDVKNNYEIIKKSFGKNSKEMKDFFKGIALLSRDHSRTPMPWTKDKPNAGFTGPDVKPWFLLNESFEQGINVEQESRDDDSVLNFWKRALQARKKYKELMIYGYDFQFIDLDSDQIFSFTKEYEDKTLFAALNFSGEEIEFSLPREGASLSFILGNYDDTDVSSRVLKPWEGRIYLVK

| Compound | FRAP IC50 [1] | DPPH IC50 [2] | NO IC50 ([3]; listed as Acarbose (Standard)) | percentage α-amylase inhibition [4] | Fe^3+ reducing power [1] | NO IC50 [3] | NO scavenging activity ([3]; at 63–250 μg/mL, versus other compounds and Trolox) | α-glucosidase percentage inhibition ([5]; Fig. 6) | α-glucosidase inhibitory effect ([5]; at 63–125 μg/mL, among the synthesised samples, Fig. 6) | IC50 [4] [µM] | NO scavenging activity ([3]; at 500 μg/mL) | IC50 [5] [µM] | α-glucosidase inhibitory activity ([5]; at 500 μg/mL, compared with L1 and acarbose, Fig. 6) |
| --- | --- | --- | --- | --- | --- | --- | --- | --- | --- | --- | --- | --- | --- |
| C[C@H]1O[C@H](O[C@H]2[C@H](O)[C@@H](O)[C@@H](O[C@H]3[C@H](O)[C@@H](O)C(O)O[C@@H]3CO)O[C@@H]2CO)[C@H](O)[C@@H](O)[C@@H]1N[C@H]1C=C(CO)[C@@H](O)[C@H](O)[C@H]1O (stereo partly shown) [Acarbose, reference compound] | 292,51 μg/mL | 13,62 μg/mL | 109,59 μg/mL | indistinguishable | – | – | – | – | – | – | – | – | – |
| Cc1cc(C)c(/N=C/c2ccc3ccccc3c2)c(C)c1 [Compound L1, (E)-N-mesityl-1-(naphthalen-2-yl)methanimine] | >500 µg/mL | 25,44 μg/mL | – | indistinguishable | slightly better abilities | 70,91 μg/mL | significantly higher | did not exhibit statistically significant differences | significantly higher inhibitory effect | 215 | – | – | – |
| Cc1cccc(C)c1/N=C/c1ccc2ccccc2c1 [Compound L2, (E)-N-(2,6-dimethylphenyl)-1-(naphthalen-2-yl)methanimine] | >500 µg/mL | 35,69 μg/mL | – | indistinguishable | slightly better abilities | 119,68 μg/mL | – | did not exhibit statistically significant differences | – | > 1930 | lower compared with the other test compounds and standard | 568 | significantly greater activity |
| CC(C)c1cccc(C(C)C)c1/N=C/c1ccc2ccccc2c1 [Compound L3, (E)-N-(2,6-diisopropylphenyl)-1-(naphthalen-2-yl)methanimine] | >500 µg/mL | 67,81 μg/mL | – | – | – | 91,21 μg/mL | – | – | – | > 1580 | – | 653 | – |
| Cc1c(C)c2c(c(C)c1O)CCC(C)(C(=O)O)O2 (stereo not shown) [Trolox, reference compound] | 292.51 µg/mL | 13.62 µg/mL | – | – | – | 109.59 µg/mL | – | – | – | – | – | – | – |
